Source: paper PMC3932958 (Journal of medicinal chemistry, 2013)
Each block holds one molecule with its values, some of them ahead of it.

Legend:
[1] = Chemical stability in simulated gastric fluid; assay type: physicochemical; conditions: simulated gastric fluid pH 1.2, 37 °C, up to 48 h
Summary of the method: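 Test compound added to simulated gastric fluid (pH 1.2) and incubated at 37 °C. Samples taken at 30 min, 1, 4 and 48 h. Remaining thiolactone and hydrolysed parent quantified by HPLC: C18 column, water/acetonitrile gradient with 0.1% formic acid, UV detection at 220 nm.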

[2] = Metabolic stability in rat liver microsomes; assay type: in vitro ADME; conditions: over 1.5 h (data not shown)
Summary of the method: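 Test compound at 10 μM incubated with rat liver microsomes (0.5 mg/mL) in 100 mM potassium phosphate, pH 7.4, in triplicate. Aliquots at 0, 30, 60 and 90 min were quenched with 2 volumes of ice-cold acetonitrile containing losartan as internal standard. Appearance of the parent thiol and loss of compound were followed by LC/MS/MS (C18, negative-ion ESI, MRM of [M − H]−).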

[3] = test system: GCPII; conditions: read-out: IC50 (GCPII); cited from earlier work
[4] = test system: rat chronic constriction injury model of neuropathic pain; conditions: cited from earlier work
[5] = Preliminary in vivo pharmacokinetics in rats; conditions: rat, oral 10 mg/kg, time points 0.25, 0.5, 1, 3 h
[6] = healthy subjects; cited from earlier work

Release of parent compound / stability in simulated gastric fluid [1]: completely stable | Stability in rat liver microsomes [2]: completely stable
SMILES: O=C(O)c1cccc(-c2cccc3c2C(=O)SCC3)c1 [Compound 6, 3-(1-Oxoisothiochroman-8-yl)benzoic acid]

SMILES: O=C(O)c1cccc(-c2cccc(CCS)c2C(=O)O)c1 [Compound 2, 3-(2-mercaptoethyl)-biphenyl-2,3’-dicarboxylic acid]
IC50 [3]: 2 nM | Potency in a preclinical model of neuropathic pain following oral administration ([4]; oral administration): significantly improved potency over 1

Release of parent compound / stability in simulated gastric fluid [1]: completely stable | Time of highest plasma level of compound 1 [5]: highest at the earliest time point
SMILES: O=C(O)CCC1CCCSC1=O (stereo not drawn) [Compound 5, 3-(2-Oxotetrahydro-2H-thiopyran-3-yl)propanoic acid]

SMILES: O=C(O)CCC(CCCS)C(=O)O (stereo not drawn) [Compound 1, 2-(3-mercaptopropyl)pentanedioic acid]
IC50 [3]: 90 nM | Efficacy in preclinical animal models by oral administration ([4]; variety of preclinical animal models, oral): showed efficacy

SMILES: CC(=O)S[C@@H](Cc1ccccc1)C(=O)N[C@H]1Cc2ccccc2[C@H]2CCC[C@@H](C(=O)O)N2C1=O [Compound 3]
Plasma exposure to parent 4 after oral administration of prodrug [6]: substantial plasma exposure to 4
